The source of these data is PubChem BioAssay AID2805 (Sanford-Burnham Center for Chemical Genomics, 2010).

In all, about 330,000 compounds went through this assay and about 780 (0.24%) were called active. This is one part of a sample in which actives are shown more often than they occur. Values without a mark were called inactive.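 The calls were made as follows: active = activation factor of at least 2 at 20 µM; inactive = the rest.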

The subject of the experiment is intestinal alkaline phosphatase [Mus musculus]. Briefly: activators of mouse IAP, primary screen, biochemical, luminescence, uHTS (AID 2805). The note with it: muIAP, CDP-Star luminescence, 30 min; at 10 µM; hits give high values; 1 = vehicle-only enzyme signal, 0 = enzyme-free wells. A digest of the protocol: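 Assay system: mouse IAP enzyme / Compound: DMSO-dissolved test compounds / Timing: 30 min, room temperature / Measured by: luminescence from enzymatic CDP-Star hydrolysis / Control set: DMSO-only wells, enzyme-free buffer wells as negative control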
For `COc1ccc(NC(=O)N(C)C[C@H]2Oc3ccc(NC(=O)C4CC4)cc3C(=O)N([C@H](C)CO)C[C@@H]2C)cc1`, the activation factor was 1.05. For `CCN1CCN(C(=O)c2cc3cc4ccc(OC)cc4nc3s2)CC1`, the activation factor was 1.07. Consider `COc1cc(CN2CCC(n3nccc3NC(=O)CCCc3ccccc3)CC2)ccc1O`, for which the activation factor is 1.47. For the compound `O=C(Nc1ccc2c(c1)OCCO2)C(c1ccc(F)cc1)N1CCCCC1` (centres undefined), the activation factor was 1.07. Then `O=C(Nc1cccc(F)c1)NC1CCCc2ccccc21` (centres undefined), with 0.963; and `CCC1CCCCN1C(=S)Nc1ccc(SC(F)F)cc1` (centres undefined), with 0.894. Then `O=C(Nc1cccc(-c2cscn2)c1)C1CCN(Cc2ccsc2)CC1`, with 1.47. In the case of `O=C(NCc1cccnc1)c1cnc2ccccc2n1`, the activation factor was 0.965. In the case of `O=C(Cn1ncc2c3ccccc3n(Cc3ccccc3)c2c1=O)NCCCN1CCOCC1`, the activation factor was 0.993. For `S=C(NCc1ccc(Cl)cc1)NC12CC3CC(CC(C3)C1)C2` the value was 3.89 (active); for `COc1ccc(CN2C3CCCC2CC(NC(=O)c2cccc(F)c2)C3)cc1` (centres undefined), 1.11. For the compound `COCCNC(=O)c1ccc(S(=O)(=O)c2ccc(Cl)cc2)c(NC(C)=O)c1`, the activation factor is 0.896. Then `O=C(CCc1ccc(S(=O)(=O)NC2CCCCC2)cc1)NCc1ccccc1`, with 1.18; and `Cc1ccccc1NC(=O)NCC1CCN(Cc2cccc(Cl)c2)CC1`, with 1.72. For `Fc1ccccc1COc1ccccc1CNCc1ccncc1` the value was 0.935; for `CC(Sc1nnc(-c2ccccc2F)n1C1CC1)C(N)=O` (centres undefined), 1. As to `O=C(NCc1ccccn1)Nc1ccc(Cl)cc1`, the activation factor is 1.1. Regarding `COc1ccc(NC(=O)NC2CC3CCCC(C2)N3Cc2ccccc2)cc1` (centres undefined), the activation factor is 3.11 (active). Regarding `O=C(NCC1CCN(Cc2ccccc2Cl)CC1)Nc1cccc(Cl)c1`, the activation factor was 3.53 (active). Then `Cc1cc(=O)[nH]c(Nc2cccc(Br)c2)n1`, with 1.07; and `CCOc1ccccc1C(=O)NC1CC2CCCC(C1)N2Cc1ccccc1` (centres undefined), with 0.947; and `C[N+]1(CC(O)COc2ccccc2)CCN(C(=O)c2ccc([N+](=O)[O-])cc2)CC1` (centres undefined), with 0.943. On to `C=CCOc1cccc(C2NC(=O)c3ccccc3O2)c1` (centres undefined), for which the activation factor was 1.01.

With `CC(NC(=S)Nc1ccc(S(N)(=O)=O)cc1)c1ccc2c(c1)OCO2` (centres undefined), the activation factor was 1.52. For `O=C(COc1ccccc1F)NNC(=O)c1cc(Br)ccc1Cl` the value was 0.932; for `CN(c1ccccc1)S(=O)(=O)c1cccc(NC(=O)Cc2c(F)cccc2Cl)c1`, 2.3 (active). On to `CCn1nnc2cc(C(=O)Nc3ccc(C(=O)OC(C)C)cc3)ccc21`, for which the activation factor was 0.97.

Take `COc1cccc(N(C(=O)c2ccn[nH]2)C2(C(=O)Nc3c(C)cccc3C)CCCCC2)c1`: the activation factor is 3.3 (active). Then `FC(F)(F)Oc1ccc(NC(=S)NCc2ccccc2)cc1`, with 1.66.
